Source: ChEMBL document CHEMBL5380783, “N-Substituted l-Iminosugars for the Treatment of Sanfilippo Type B Syndrome” (J Med Chem, 2023)
Activity calls are given as the source filed them. The calls are words filed in the database; no cut-off is given here.

How the values were obtained:
Fibroblast [1] = test: Inhibition of heparan sulfate accumulation on cell membrane in Sanfilippo-A patient derived human fibroblast cells at 20 uM incubated for 48 hrs by indirect immunofluorescence staining analysis; assay type: functional, cell-based
How it was run: (§1)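 HDFa, MPS IIIA, MPS IIIB and MPS I patient fibroblasts in DMEM, 10% FBS, grown 48 h on coverslips with 20 μM compound. Double immunostained for HS (10E4) and Lamp1 with DAPI, confocal imaging. Mean fluorescence intensity expressed relative to untreated cells (d-enantiomers: percent positive cells), 50 random cells from three experiments.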

Fibroblast [2] = test: Inhibition of lysosomal defects in Sanfilippo-B patient derived human fibroblast cells assessed as dispersion of lysosomes all over the cytoplasm at 20 uM incubated for 48 hrs by LAMP1 staining based indirect immunofluorescence assay; assay type: functional, cell-based; how it was run: as §1
Fibroblast [3] = test: Inhibition of heparan sulfate accumulation on cell membrane in MPS-1 patient derived human fibroblast cells at 20 uM incubated for 48 hrs by indirect immunofluorescence staining analysis; assay type: functional, cell-based; how it was run: as §1
Fibroblast [4] = test: Inhibition of lysosomal defects in Sanfilippo-A patient derived human fibroblast cells assessed as reduction in accumulation of enlarged LAMP1-positive lysosomal structures within the cytoplasm at 20 uM incubated for 48 hrs by LAMP1 staining based indirect immunofluorescence assay; assay type: functional, cell-based; how it was run: as §1
HeLa [5] = test: Cytotoxicity against human HeLa cells assessed as reduction in cell viability at 20 uM incubated for 48 hrs by trypan blue exclusion method; assay type: functional, cell-based
How it was run: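 HeLa cells seeded at 100,000 per well and grown overnight in complete RPMI. Exposed to 20 μM compound in the same medium for 48 h at 37 °C; untreated mock as control. Cells trypsinized, live cells counted by trypan blue exclusion on an automated counter. Means of three independent experiments, each in triplicate, with s.e.m.; Student's t-test, p < 0.05.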

Fibroblast [6] = test: Inhibition of lysosomal defects in Sanfilippo-B patient derived human fibroblast cells assessed as reduction in more concentrated lysosomal distribution in the perinuclear region of the cytoplasm at 20 uM incubated for 48 hrs by LAMP1 staining based indirect immunofluorescence assay; assay type: functional, cell-based; how it was run: as §1
SK-N-BE(2) [7] = test: Effect on lysosome size and distribution in human SK-NBE cell clone assessed as at 20 uM incubated for 48 hrs by LAMP1 staining based indirect immunofluorescence assay; assay type: functional
How it was run: (§2)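 Control and NAGLU-silenced SK-NBE clones grown on coverslips with 20 μM compound for 48 h. Fixed in 3.7% formaldehyde, permeabilized with saponin/BSA buffer, stained with anti-Lamp1 or anti-HS 10E4 for 1 h, then Alexa secondaries. Confocal imaging with 63× objective. Scored as percent cells with enlarged Lamp1 structures or membrane HS, plus mean fluorescence intensity, over 50 random cells from three experiments.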

SK-N-BE(2) [8] = test: Inhibition of lysosomal defects in NAGLU-silenced human SK-NBE cell clones assessed as dispersion of lysosomes all over the cytoplasm at 20 uM incubated for 48 hrs by LAMP1 staining based indirect immunofluorescence assay; assay type: functional; how it was run: as §2
Fibroblast [9] = test: Inhibition of lysosomal defects in Sanfilippo-B patient derived human fibroblast cells assessed as reduction in accumulation of enlarged LAMP1-positive lysosomal structures within the cytoplasm at 20 uM incubated for 48 hrs by LAMP1 staining based indirect immunofluorescence assay; assay type: functional, cell-based; how it was run: as §1
Fibroblast [10] = test: Effect on heparan sulfate changes in human fibroblast cells at 20 uM incubated for 48 hrs by indirect immunofluorescence staining analysis; assay type: functional, cell-based; how it was run: as §1
SK-N-BE(2) [11] = test: Inhibition of lysosomal defects in NAGLU-silenced human SK-NBE cell clones assessed as reduction in accumulation of enlarged LAMP1-positive lysosomal structures within the cytoplasm at 20 uM incubated for 48 hrs by LAMP1 staining based indirect immunofluorescence assay; assay type: functional; how it was run: as §2
SK-N-BE(2) [12] = test: Inhibition of lysosomal defects in NAGLU-silenced human SK-NBE cell clones assessed as reduction in more concentrated lysosomal distribution in the perinuclear region of the cytoplasm at 20 uM incubated for 48 hrs by LAMP1 staining based indirect immunofluorescence assay; assay type: functional; how it was run: as §2
Fibroblast [13] = test: Inhibition of heparan sulfate accumulation on cell membrane in Sanfilippo-B patient derived human fibroblast cells at 20 uM incubated for 48 hrs by indirect immunofluorescence staining analysis; assay type: functional, cell-based; how it was run: as §1
Fibroblast [14] = test: Inhibition of lysosomal defects in MPS-1 patient derived human fibroblast cells assessed as reduction in accumulation of enlarged LAMP1-positive lysosomal structures within the cytoplasm at 20 uM incubated for 48 hrs by LAMP1 staining based indirect immunofluorescence assay; assay type: functional, cell-based; how it was run: as §1
[15] = Antiproliferative activity against human CuFi cells upto 100 uM; assay type: toxicity, cell-based
SK-N-BE(2) [16] = test: Inhibition of heparan sulfate accumulation on cell membrane in NAGLU-silenced human SK-NBE cells clone at 20 uM incubated for 48 hrs by indirect immunofluorescence staining analysis; assay type: functional, cell-based; how it was run: as §2
HaCaT [17] = test: Antiproliferative activity against human HaCaT cells upto 100 uM; assay type: toxicity, cell-based
[18] = Cytotoxicity against human CuFi cells assessed as induction of apoptosis upto 100 uM; assay type: toxicity, cell-based
HaCaT [19] = test: Cytotoxicity against human HaCaT cells assessed as induction of apoptosis upto 100 uM; assay type: toxicity, cell-based
IB3-1 [20] = test: Cytotoxicity against human IB3-1 cells assessed as induction of apoptosis upto 100 uM; assay type: toxicity, cell-based; conditions: ib3-1, 100 µM
SK-N-BE(2) [21] = test: Effect on heparan sulfate changes in human SK-NBE cell membrane at 20 uM incubated for 48 hrs by indirect immunofluorescence staining analysis; assay type: functional, cell-based; how it was run: as §2
HeLa [22] = test: Inhibition of heparan sulfate accumulation on cell membrane in human HeLa cells at 20 uM incubated for 48 hrs by indirect immunofluorescence staining analysis; assay type: functional, cell-based
How it was run: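 HeLa cells grown 48 h with compound, then immunostained with anti-HS antibody 10E4 to gauge membrane HS.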

IB3-1 [23] = test: Antiproliferative activity against human IB3-1 cells upto 100 uM; assay type: toxicity, cell-based; conditions: ib3-1, 100 µM

Compound | inhibition (Fibroblast [1]) | inhibition (Fibroblast [2]) | inhibition (Fibroblast [3]) | inhibition (Fibroblast [4]) | Activity (HeLa [5]) | inhibition (Fibroblast [6]) | Activity (SK-N-BE(2) [7]) | inhibition (SK-N-BE(2) [8]) | inhibition (Fibroblast [9]) | Activity (Fibroblast [10]) | inhibition (SK-N-BE(2) [11]) | Activity [15] | inhibition (SK-N-BE(2) [16]) | Activity (HaCaT [17]) | Activity [18] | Activity (HaCaT [19]) | Activity (IB3-1 [20]) | Activity (SK-N-BE(2) [21]) | inhibition (HeLa [22]) | Activity (IB3-1 [23]) | further results
OC[C@H]1NC[C@H](O)[C@@H](O)[C@@H]1O | inactive | inactive | inactive | inactive | inactive | inactive | inactive | inactive | inactive | inactive | inactive | – | – | – | – | – | – | – | – | – | inhibition (SK-N-BE(2) [12]): inactive; inhibition (Fibroblast [13]): inactive; inhibition (Fibroblast [14]): inactive
CCCCCCCCCN1C[C@@H](O)[C@H](O)[C@@H](O)[C@@H]1CO.Cl | – | inactive | – | – | inactive | inactive | inactive | – | inactive | inactive | inactive | Non-Toxic | inactive | Non-Toxic | Non-Toxic | Non-Toxic | Non-Toxic | inactive | inactive | Non-Toxic | –
CCCCN1C[C@H](O)[C@@H](O)[C@H](O)[C@H]1CO | inactive | inactive | inactive | inactive | inactive | inactive | inactive | inactive | inactive | inactive | inactive | – | – | – | – | – | – | – | – | – | inhibition (SK-N-BE(2) [12]): inactive; inhibition (Fibroblast [13]): inactive; inhibition (Fibroblast [14]): inactive
CCCCCCOCCCCCN1C[C@@H](O)[C@H](O)[C@@H](O)[C@@H]1CO.Cl | – | inactive | – | – | inactive | inactive | inactive | – | inactive | inactive | inactive | Non-Toxic | inactive | Non-Toxic | Non-Toxic | Non-Toxic | Non-Toxic | inactive | inactive | Non-Toxic | –
CCCCCCCCCOCCCCCN1C[C@@H](O)[C@H](O)[C@@H](O)[C@@H]1CO.Cl | – | inactive | – | – | inactive | inactive | inactive | – | inactive | inactive | inactive | Non-Toxic | inactive | Non-Toxic | Non-Toxic | Non-Toxic | Non-Toxic | inactive | inactive | Non-Toxic | –
